# Data taken from ChEMBL document CHEMBL1140927, “Discovery of N-(3-fluorophenyl)-1-[(4-([(3S)-3-methyl-1-piperazinyl]methyl)phenyl)acetyl]-4-piperidinamine (GSK962040), the first small molecule motilin receptor agonist clinical candidate” (J Med Chem, 2009).
# Key:
# Cytochrome P450 3A4 [1] = target: T1, Cytochrome P450 3A4 (Homo sapiens, UniProt P08684); test: Inhibition of human CYP3A4 expressed in Escherichia coli using diethoxyfluorescein substrate assessed as decrease in enzyme activity by time dependent inhibition assay; assay type: ADME; set-up: unit not given here
# Motilin receptor [2] = target: T2, Motilin receptor (Homo sapiens, UniProt O43193); test: Agonist activity at human recombinant motilin receptor expressed in CHO cells assessed as increase in intracellular calcium by FLIPR assay; assay type: functional, cell-based
# Outline: (§1)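 CHO-K1 cells stably transfected with human motilin receptor, grown in DMEM/HamF-12 with 10% FBS, 2 mM GlutaMAX, 1 mg/mL Geneticin; seeded 10 000 cells/well, 24 h. Loaded with Fluo 4 (2.5 µM) in Tyrodes with probenecid, 1 h at 37.5 °C. Compound top final 12 µM, 1-in-4 dilutions; fluorescence read over 1 min; max change over baseline, four-parameter logistic fit; intrinsic activity = curve maximum relative to motilin maximum.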
# Cytochrome P450 3A4 [3] = target: T1, Cytochrome P450 3A4; test: Inhibition of human CYP3A4 expressed in Escherichia coli using diethoxyfluorescein substrate by time dependent inhibition assay; assay type: ADME
# Motilin receptor [4] = target: T2, Motilin receptor; test: Intrinsic activity at human recombinant motilin receptor expressed in CHO cells relative to motilin; assay type: cell-based; outline: as §1
# Cytochrome P450 3A4 [5] = target: T1, Cytochrome P450 3A4; test: Inhibition of human CYP3A4 expressed in Escherichia coli using 7BQ substrate by time dependent inhibition assay; assay type: ADME
# Cytochrome P450 2D6 = Cytochrome P450 2D6 (Homo sapiens, UniProt P10635); test: Inhibition of human CYP2D6; assay type: ADME
# Cytochrome P450 2C9 = Cytochrome P450 2C9 (Homo sapiens, UniProt P11712); test: Inhibition of human CYP2C9; assay type: ADME
# Cytochrome P450 3A4 [6] = target: T1, Cytochrome P450 3A4; test: Inhibition of human CYP3A4 expressed in Escherichia coli using diethoxyfluorescein substrate measured in 0 to 5 mins by time dependent inhibition assay; assay type: ADME
# [7] = target: Voltage-gated inwardly rectifying potassium channel KCNH2 (Homo sapiens, UniProt Q12809); test: Binding affinity to human ERG
# Stomach = test: Potentiation of electric field stimulated-rabbit gastric antrum contraction at 3 uM; assay type: functional, Oryctolagus cuniculus
# Outline: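 Isolated rabbit gastric antrum; cholinergic contractions evoked by electrical field stimulation, compound response expressed as % potentiation of EFS-evoked contraction, n = 4-8.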
# Cytochrome P450 2C19 = Cytochrome P450 2C19 (Homo sapiens, UniProt P33261); test: Inhibition of human CYP2C19; assay type: ADME
# Cytochrome P450 1A2 = target: T3, Cytochrome P450 1A2 (Homo sapiens, UniProt P05177); test: Inhibition of human CYP1A2; assay type: ADME
# T3 sequence (P05177 whole entry): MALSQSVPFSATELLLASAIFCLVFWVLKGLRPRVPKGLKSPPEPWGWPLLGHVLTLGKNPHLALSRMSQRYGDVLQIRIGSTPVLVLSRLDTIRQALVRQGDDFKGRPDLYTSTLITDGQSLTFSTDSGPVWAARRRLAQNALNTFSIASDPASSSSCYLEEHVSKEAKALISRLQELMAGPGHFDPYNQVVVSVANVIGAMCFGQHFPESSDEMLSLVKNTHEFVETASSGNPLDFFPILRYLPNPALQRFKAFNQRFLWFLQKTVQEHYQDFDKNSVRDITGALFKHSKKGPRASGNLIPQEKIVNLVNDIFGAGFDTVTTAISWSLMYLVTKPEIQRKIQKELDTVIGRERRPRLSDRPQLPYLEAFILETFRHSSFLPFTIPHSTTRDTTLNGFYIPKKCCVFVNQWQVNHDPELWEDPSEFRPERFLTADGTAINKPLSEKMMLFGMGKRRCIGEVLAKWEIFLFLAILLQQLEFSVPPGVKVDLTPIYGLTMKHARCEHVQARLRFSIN
# Cytochrome P450 3A4 [8] = target: T1, Cytochrome P450 3A4; test: Inhibition of human CYP3A4 expressed in Escherichia coli using diethoxyfluorescein substrate measured in 25 to 30 mins by time dependent inhibition assay; assay type: ADME
# T1 sequence (P08684 whole entry): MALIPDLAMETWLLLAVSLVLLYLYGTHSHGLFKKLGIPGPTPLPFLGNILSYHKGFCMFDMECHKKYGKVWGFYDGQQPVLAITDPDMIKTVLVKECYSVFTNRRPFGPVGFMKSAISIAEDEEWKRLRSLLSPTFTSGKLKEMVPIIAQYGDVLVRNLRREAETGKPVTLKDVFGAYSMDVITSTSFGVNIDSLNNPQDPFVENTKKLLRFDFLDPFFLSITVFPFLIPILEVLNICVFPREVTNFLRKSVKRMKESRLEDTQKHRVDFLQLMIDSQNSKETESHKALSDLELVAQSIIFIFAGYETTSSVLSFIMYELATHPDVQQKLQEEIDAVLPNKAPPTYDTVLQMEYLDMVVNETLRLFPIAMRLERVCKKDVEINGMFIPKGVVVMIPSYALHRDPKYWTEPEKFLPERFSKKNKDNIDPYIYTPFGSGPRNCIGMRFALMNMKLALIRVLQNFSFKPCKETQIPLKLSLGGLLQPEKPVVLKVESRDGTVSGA
# T2 sequence (O43193 whole entry): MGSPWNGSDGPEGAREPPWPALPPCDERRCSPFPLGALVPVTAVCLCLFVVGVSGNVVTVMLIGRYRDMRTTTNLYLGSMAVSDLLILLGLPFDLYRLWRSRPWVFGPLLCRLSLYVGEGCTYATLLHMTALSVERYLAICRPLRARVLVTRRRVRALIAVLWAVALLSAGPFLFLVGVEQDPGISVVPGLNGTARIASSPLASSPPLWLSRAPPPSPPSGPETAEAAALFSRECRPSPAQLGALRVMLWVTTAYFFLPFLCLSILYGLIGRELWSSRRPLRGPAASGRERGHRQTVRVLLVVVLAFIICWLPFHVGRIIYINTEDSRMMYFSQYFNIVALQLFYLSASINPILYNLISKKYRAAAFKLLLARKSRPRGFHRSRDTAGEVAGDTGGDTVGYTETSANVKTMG
# Cytochrome P450 2C19, sequence (P33261 whole entry): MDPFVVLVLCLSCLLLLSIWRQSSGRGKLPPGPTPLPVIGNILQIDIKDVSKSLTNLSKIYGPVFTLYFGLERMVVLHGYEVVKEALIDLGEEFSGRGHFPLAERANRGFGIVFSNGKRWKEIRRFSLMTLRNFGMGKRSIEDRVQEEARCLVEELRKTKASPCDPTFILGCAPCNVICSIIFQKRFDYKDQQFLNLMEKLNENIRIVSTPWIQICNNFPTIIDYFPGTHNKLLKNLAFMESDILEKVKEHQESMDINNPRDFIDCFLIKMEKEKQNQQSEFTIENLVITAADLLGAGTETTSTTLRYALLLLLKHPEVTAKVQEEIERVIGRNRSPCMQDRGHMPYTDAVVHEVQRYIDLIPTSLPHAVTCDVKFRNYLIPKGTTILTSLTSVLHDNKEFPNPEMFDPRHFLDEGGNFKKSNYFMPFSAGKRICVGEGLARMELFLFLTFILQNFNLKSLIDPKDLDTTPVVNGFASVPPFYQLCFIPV
# Cytochrome P450 2C9, sequence (P11712 whole entry): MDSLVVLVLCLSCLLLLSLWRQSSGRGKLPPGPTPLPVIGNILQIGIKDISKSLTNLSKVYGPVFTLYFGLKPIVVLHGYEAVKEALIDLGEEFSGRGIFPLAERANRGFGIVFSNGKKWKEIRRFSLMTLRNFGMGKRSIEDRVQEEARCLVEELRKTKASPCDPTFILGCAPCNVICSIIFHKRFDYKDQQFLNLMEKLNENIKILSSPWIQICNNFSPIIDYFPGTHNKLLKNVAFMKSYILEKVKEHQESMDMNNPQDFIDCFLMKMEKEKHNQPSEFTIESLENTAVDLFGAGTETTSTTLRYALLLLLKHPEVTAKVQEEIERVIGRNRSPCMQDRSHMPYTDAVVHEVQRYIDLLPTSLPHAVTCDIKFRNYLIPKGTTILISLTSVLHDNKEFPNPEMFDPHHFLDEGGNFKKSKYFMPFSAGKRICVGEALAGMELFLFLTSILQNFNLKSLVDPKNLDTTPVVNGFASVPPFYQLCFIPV
# Voltage-gated inwardly rectifying potassium channel KCNH2, sequence (Q12809 whole entry): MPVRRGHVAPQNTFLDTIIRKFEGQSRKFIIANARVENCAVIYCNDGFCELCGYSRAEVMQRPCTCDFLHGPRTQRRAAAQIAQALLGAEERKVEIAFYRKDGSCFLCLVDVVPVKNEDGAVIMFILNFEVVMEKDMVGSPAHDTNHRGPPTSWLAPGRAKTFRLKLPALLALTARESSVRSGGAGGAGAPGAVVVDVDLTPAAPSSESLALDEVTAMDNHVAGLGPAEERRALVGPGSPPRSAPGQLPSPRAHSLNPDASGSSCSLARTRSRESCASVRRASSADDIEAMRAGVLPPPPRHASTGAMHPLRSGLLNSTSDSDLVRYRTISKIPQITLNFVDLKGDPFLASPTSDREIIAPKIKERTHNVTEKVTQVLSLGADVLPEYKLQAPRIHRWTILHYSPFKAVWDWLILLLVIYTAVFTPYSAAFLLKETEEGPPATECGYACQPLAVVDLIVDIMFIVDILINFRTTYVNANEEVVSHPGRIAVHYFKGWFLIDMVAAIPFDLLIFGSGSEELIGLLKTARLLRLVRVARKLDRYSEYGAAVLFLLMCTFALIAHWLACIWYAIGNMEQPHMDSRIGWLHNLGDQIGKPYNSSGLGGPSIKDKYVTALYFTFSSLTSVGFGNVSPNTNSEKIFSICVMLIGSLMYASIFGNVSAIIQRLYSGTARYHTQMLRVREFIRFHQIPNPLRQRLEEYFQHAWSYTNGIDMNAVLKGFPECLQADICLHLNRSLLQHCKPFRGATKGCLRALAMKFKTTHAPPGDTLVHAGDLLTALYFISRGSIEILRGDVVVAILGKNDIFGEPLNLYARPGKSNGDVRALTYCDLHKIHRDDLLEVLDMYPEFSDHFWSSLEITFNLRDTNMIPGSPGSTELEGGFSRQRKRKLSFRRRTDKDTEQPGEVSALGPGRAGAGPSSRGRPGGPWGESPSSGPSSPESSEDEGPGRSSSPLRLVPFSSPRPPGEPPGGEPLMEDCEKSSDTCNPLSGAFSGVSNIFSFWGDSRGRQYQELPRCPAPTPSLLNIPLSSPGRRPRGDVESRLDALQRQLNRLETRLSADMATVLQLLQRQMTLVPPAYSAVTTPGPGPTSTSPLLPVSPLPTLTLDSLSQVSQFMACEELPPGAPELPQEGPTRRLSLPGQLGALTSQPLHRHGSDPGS
# Cytochrome P450 2D6, sequence (P10635 whole entry): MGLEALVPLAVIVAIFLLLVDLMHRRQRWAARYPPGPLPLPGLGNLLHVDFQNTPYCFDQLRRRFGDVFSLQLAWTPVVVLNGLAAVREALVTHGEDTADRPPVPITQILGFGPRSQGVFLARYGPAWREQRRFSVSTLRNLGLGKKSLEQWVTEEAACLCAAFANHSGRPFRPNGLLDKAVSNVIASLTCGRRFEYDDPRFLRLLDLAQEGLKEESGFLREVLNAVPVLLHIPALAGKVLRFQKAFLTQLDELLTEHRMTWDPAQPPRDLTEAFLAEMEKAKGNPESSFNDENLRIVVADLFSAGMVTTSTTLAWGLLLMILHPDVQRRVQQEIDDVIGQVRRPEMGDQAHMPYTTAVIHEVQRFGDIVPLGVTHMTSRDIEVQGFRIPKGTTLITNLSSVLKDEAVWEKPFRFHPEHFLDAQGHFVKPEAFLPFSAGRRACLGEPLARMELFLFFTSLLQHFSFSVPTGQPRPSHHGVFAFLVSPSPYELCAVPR
SMILES,EC50 (Motilin receptor [2]),Intrinsic activity (Motilin receptor [4]),also measured
C[C@@H]1CN(Cc2ccc(C(C)(C)C(=O)N3CCC(Nc4ccc(F)cc4)CC3)cc2)C[C@H](C)N1,31.6 nM,0.7,Activity (Cytochrome P450 3A4 [1]): 6.1; IC50 (Cytochrome P450 3A4 [3]): 4700 nM
C[C@H]1CN(Cc2ccc(CCC(=O)N3CCC(Nc4cccc(F)c4)CC3)cc2)CCN1,25.1 nM,1,IC50 (Cytochrome P450 3A4 [5]): 18000 nM; Activity (Cytochrome P450 3A4 [1]): 3.2; IC50 (Cytochrome P450 3A4 [3]): 10000 nM
C[C@@H]1CN(Cc2ccc(CCC(=O)N3CCC(Nc4ccc(F)cc4)CC3)cc2)C[C@H](C)N1,50.1 nM,0.9,–
C[C@@H]1CN(Cc2ccc(CC(=O)N3CCC(Nc4cccc(F)c4)CC3)cc2)CCN1,20 nM,0.7,–
CC[C@H](C)[C@H](NC(=O)[C@@H]1CCCN1C(=O)[C@@H](NC(=O)[C@@H](N)Cc1ccccc1)C(C)C)C(=O)N[C@@H](Cc1ccccc1)C(=O)N[C@H](C(=O)N[C@@H](Cc1ccc(O)cc1)C(=O)NCC(=O)N[C@@H](CCC(=O)O)C(=O)N[C@@H](CC(C)C)C(=O)N[C@@H](CCC(N)=O)C(=O)N[C@@H](CCCNC(=N)N)C(=O)N[C@@H](CCSC)C(=O)N[C@@H](CCC(N)=O)C(=O)N[C@@H](CCC(=O)O)C(=O)N[C@@H](CCCCN)C(=O)N[C@@H](CCC(=O)O)C(=O)N[C@@H](CCCNC(=N)N)C(=O)N[C@@H](CC(N)=O)C(=O)N[C@@H](CCCCN)C(=O)NCC(=O)N[C@@H](CCC(N)=O)C(=O)O)[C@@H](C)O,0.0398 nM,1,–
C[C@H]1CN(Cc2ccc(CC(=O)N3CCC(Nc4ccc(F)cc4)CC3)cc2)CCN1,10 nM,0.8,–
C[C@H]1CN(Cc2ccc(CC(=O)N3CCC(Nc4cccc(F)c4)CC3)cc2)CCN1,–,0.9,–
C[C@@H]1CN(Cc2ccc(-c3cccnc3C(=O)N3CCC(Nc4ccc(F)cc4)CC3)cc2)C[C@H](C)N1,3.98 nM,–,IC50 (Cytochrome P450 2D6): > 23000 nM; IC50 (Cytochrome P450 2C9): > 23000 nM; IC50 (Cytochrome P450 3A4 [6]): 20000 nM; IC50 [7]: > 31600 nM; Activity (Stomach): 343%; IC50 (Cytochrome P450 2C19): > 23000 nM; IC50 (Cytochrome P450 1A2): > 23000 nM; IC50 (Cytochrome P450 3A4 [8]): 1400 nM
